Measured values taken from ChEMBL document CHEMBL2380292, “Discovery of SAR184841, a potent and long-lasting inhibitor of 11β-hydroxysteroid dehydrogenase type 1, active in a physiopathological animal model of T2D” (Bioorg Med Chem Lett, 2013).

Legend:
[1] = Permeability across human Caco2 cells; assay type: ADME, cell-based; details: Caco-2, read-out: permeability
Procedure, shortened: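 Permeability was measured with the compound alone and in the presence of the P-gp inhibitor elacridar, and expressed in 10^-7 cm/s.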

Mus musculus [2] = assay: Ex vivo inhibition of 11beta-HSD1 in C57Bl/6J mouse subcutaneous fat at 30 mg/kg, po after 16 hrs; assay type: functional
Procedure, shortened: (§1)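 Mice given a single oral dose as a suspension in Tween 80/0.6% methylcellulose (0.5/99.5, v/v) at 10 mL/kg. At 2 h or 16 h post-dose, animals were killed by cervical dislocation and 50 mg liver and 200 mg subcutaneous fat were taken for 11β-HSD1 activity. Reactions were stopped with HCl 1 N/methanol (1/1). 3H-cortisone and 3H-cortisol were quantified by HPLC with flow scintillation detection.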

Mus musculus [3] = assay: Ex vivo inhibition of 11beta-HSD1 in C57Bl/6J mouse liver at 30 mg/kg, po after 16 hrs; assay type: functional; procedure, shortened: as §1
Liver microsomes [4] = assay: Metabolic stability in rat liver microsomes; assay type: ADME, Microsome
Liver microsomes [5] = assay: Metabolic stability in human liver microsomes; assay type: ADME, Microsome
Liver = assay: Metabolic stability in mouse liver microsomes; assay type: ADME, Microsome
[6] = target: 11-beta-hydroxysteroid dehydrogenase 1 (Mus musculus, UniProt P50172); assay: Inhibition of mouse recombinant 11beta-HSD1 by scintillation proximity assay
[7] = target: 11-beta-hydroxysteroid dehydrogenase 1 (Rattus norvegicus, UniProt P16232); assay: Inhibition of rat 11beta-HSD1
Cytochrome P450 3A4 = Cytochrome P450 3A4 (Homo sapiens, UniProt P08684); assay: Inhibition of CYP3A4 (unknown origin); assay type: ADME
Mus musculus [8] = assay: Ex vivo inhibition of 11beta-HSD1 in C57Bl/6J mouse subcutaneous fat at 3 mg/kg, po after 16 hrs; assay type: functional; procedure, shortened: as §1
Mus musculus [9] = assay: Ex vivo inhibition of 11beta-HSD1 in C57Bl/6J mouse liver at 3 mg/kg, po after 16 hrs; assay type: functional; procedure, shortened: as §1
[10] = target: T1, 11-beta-hydroxysteroid dehydrogenase type 2 (Homo sapiens, UniProt P80365); assay: Inhibition of human 11beta-HSD2
T1 sequence (P80365 whole entry): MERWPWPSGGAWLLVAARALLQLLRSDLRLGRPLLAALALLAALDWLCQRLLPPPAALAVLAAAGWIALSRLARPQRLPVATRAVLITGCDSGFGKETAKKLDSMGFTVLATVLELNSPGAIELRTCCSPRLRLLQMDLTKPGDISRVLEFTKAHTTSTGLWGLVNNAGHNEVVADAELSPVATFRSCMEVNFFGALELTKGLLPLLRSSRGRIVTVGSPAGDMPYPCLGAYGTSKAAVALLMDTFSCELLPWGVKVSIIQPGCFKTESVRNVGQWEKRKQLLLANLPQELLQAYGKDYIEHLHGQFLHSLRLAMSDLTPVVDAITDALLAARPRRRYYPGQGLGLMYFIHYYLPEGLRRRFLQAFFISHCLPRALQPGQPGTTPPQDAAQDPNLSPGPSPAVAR

Mus musculus [11] = assay: Ex vivo inhibition of 11beta-HSD1 in C57Bl/6J mouse subcutaneous fat at 30 mg/kg, os after 2 hrs; assay type: functional; details: sc; procedure, shortened: as §1
Mus musculus [12] = assay: Ex vivo inhibition of 11beta-HSD1 in C57Bl/6J mouse liver at 30 mg/kg, os after 2 hrs; assay type: functional; procedure, shortened: as §1
Mus musculus [13] = assay: Ex vivo inhibition of 11beta-HSD1 in C57Bl/6J mouse subcutaneous fat at 10 mg/kg, os after 2 hrs; assay type: functional; details: sc; procedure, shortened: as §1
Mus musculus [14] = assay: Ex vivo inhibition of 11beta-HSD1 in C57Bl/6J mouse liver at 10 mg/kg, os after 2 hrs; assay type: functional; procedure, shortened: as §1

Sequence of 11-beta-hydroxysteroid dehydrogenase 1 (Mus musculus, UniProt P50172) (P50172 whole entry): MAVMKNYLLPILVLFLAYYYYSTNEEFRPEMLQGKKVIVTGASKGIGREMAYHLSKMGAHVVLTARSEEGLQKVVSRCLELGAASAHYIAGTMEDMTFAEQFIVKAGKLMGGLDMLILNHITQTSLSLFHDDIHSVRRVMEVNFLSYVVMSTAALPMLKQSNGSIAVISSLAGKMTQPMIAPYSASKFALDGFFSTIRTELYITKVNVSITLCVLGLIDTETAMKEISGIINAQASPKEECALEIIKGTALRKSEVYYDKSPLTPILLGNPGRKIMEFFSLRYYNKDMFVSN
Sequence of Cytochrome P450 3A4 (P08684 whole entry): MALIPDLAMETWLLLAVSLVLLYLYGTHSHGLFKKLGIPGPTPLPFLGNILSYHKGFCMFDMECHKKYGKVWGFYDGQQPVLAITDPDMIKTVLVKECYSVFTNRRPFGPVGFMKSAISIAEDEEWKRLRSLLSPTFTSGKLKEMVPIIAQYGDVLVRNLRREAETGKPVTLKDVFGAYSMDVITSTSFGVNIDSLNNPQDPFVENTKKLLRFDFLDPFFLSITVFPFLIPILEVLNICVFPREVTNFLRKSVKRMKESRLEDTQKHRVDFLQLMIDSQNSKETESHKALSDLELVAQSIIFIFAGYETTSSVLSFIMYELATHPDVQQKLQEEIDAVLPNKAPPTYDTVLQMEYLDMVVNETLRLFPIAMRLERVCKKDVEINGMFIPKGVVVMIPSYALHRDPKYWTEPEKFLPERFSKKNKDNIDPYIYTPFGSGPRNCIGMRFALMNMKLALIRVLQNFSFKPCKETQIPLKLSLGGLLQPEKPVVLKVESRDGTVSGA
Sequence of 11-beta-hydroxysteroid dehydrogenase 1 (Rattus norvegicus, UniProt P16232) (P16232 whole entry): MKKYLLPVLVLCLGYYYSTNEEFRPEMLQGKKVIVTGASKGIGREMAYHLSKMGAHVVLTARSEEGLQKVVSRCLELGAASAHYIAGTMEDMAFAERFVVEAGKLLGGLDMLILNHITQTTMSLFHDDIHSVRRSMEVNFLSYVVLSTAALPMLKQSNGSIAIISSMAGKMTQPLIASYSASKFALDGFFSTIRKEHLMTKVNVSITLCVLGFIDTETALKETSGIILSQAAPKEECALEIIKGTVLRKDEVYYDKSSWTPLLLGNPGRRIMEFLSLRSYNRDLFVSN

| SMILES | Papp [1] [×10⁻⁶ cm/s] | inhibition in vivo at 30 mg/kg (Mus musculus [2]) [%] | inhibition in vivo at 30 mg/kg (Mus musculus [3]) [%] | Stability (Liver microsomes [4]) [%] | Stability (Liver microsomes [5]) [%] | Stability (Liver) [%] | IC50 [6] [nM] | IC50 [7] [nM] | IC50 (Cytochrome P450 3A4) [nM] | inhibition in vivo at 3 mg/kg (Mus musculus [8]) [%] | inhibition in vivo at 3 mg/kg (Mus musculus [9]) [%] | IC50 [10] [nM] | inhibition in vivo at 30 mg/kg (Mus musculus [11]) [%] | inhibition in vivo at 30 mg/kg (Mus musculus [12]) [%] | inhibition in vivo at 10 mg/kg (Mus musculus [13]) [%] | inhibition in vivo at 10 mg/kg (Mus musculus [14]) [%] |
| --- | --- | --- | --- | --- | --- | --- | --- | --- | --- | --- | --- | --- | --- | --- | --- | --- |
| CC(C)(C)N1CCN(c2ccc(N3CCN(C(=O)N[C@H]4C5CC6CC4C[C@](O)(C6)C5)c4ccccc43)nc2)CC1 | 3.4 | 20 | 55 | 20 | 14 | 6 | 8 | 18 | – | – | – | – | – | – | – | – |
| COc1ccc(-c2cnc(N3CCN(C(=O)N[C@H]4C5CC6CC4C[C@](C(N)=O)(C6)C5)c4ccccc43)nc2)cc1 | 18.2 | – | – | 32 | 49 | 27 | 36 | 70 | > 10000 | – | – | – | – | – | – | – |
| O=C(N[C@H]1C2CC3CC1C[C@](O)(C3)C2)N1CCN(c2ccc(N3CCN(S(=O)(=O)C4CC4)CC3)cn2)c2ccccc21 | 9.8 | 40 | 65 | 23 | 9 | 22 | 21 | 21 | > 10000 | – | – | – | – | – | – | – |
| NC(=O)[C@]12CC3CC(C1)[C@@H](NC(=O)N1CCN(c4ccc(N5CCN(S(=O)(=O)C6CC6)CC5)cn4)c4ccccc41)C(C3)C2 | 0.4 | 50 | 75 | 31 | 1 | 18 | 8 | 9 | > 30000 | > 50 | > 50 | – | – | – | – | – |
| COc1ccc(-c2cnc(N3CCN(C(=O)N[C@H]4C5CC6CC4C[C@](OC(N)=O)(C6)C5)c4ccccc43)nc2)cc1 | – | – | – | 70 | 89 | 96 | 5 | 100 | > 10000 | – | – | – | – | – | – | – |
| CC(=O)N1CCN(c2ccc(N3CCN(C(=O)N[C@H]4C5CC6CC4C[C@](O)(C6)C5)c4ccccc43)nc2)CC1 | 1 | 0 | 0 | 18 | 5 | 14 | – | 65 | > 30000 | – | – | – | – | – | – | – |
| CS(=O)(=O)N1CCN(c2cnc(N3CCN(C(=O)N[C@H]4C5CC6CC4C[C@](O)(C6)C5)c4ccccc43)nc2)CC1 | 0.7 | 0 | 30 | 24 | 9 | 18 | 1 | 28 | > 10000 | – | – | – | – | – | – | – |
| CS(=O)(=O)N1CCN(c2ccc(N3CCN(C(=O)N[C@H]4C5CC6CC4C[C@](C(N)=O)(C6)C5)c4ccccc43)cc2)CC1 | 3 | 30 | 55 | 26 | 3 | 22 | 5 | 24 | > 10000 | – | – | – | – | – | – | – |
| CS(=O)(=O)N1CCN(c2ccc(N3CCN(C(=O)N[C@H]4C5CC6CC4C[C@](O)(C6)C5)c4ccccc43)nc2)CC1 | 7.9 | 20 | 47 | 12 | 12 | 18 | 2 | 16 | > 30000 | – | – | – | – | – | – | – |
| CS(=O)(=O)N1CCN(c2ccc(N3CCN(C(=O)N[C@H]4C5CC6CC4C[C@](O)(C6)C5)c4ccccc43)cc2)CC1 | 19.4 | 55 | 80 | 17 | 2 | 9 | 1 | 114 | > 10000 | – | – | – | – | – | – | – |
| COc1ccc(-c2cnc(N3CCN(C(=O)N4CCC(c5cn[nH]c5)C4)c4ccccc43)nc2)cc1 (centres undefined) | – | – | – | – | – | – | – | 600 | < 300 | – | – | > 10000 | 70 | 90 | – | – |
| COc1ccc(-c2cnc(N3CCN(C(=O)N[C@H]4C5CC6CC4C[C@](O)(C6)C5)c4ccccc43)nc2)cc1 | 24.8 | – | – | 33 | 41 | 21 | 15 | 110 | > 10000 | – | – | – | – | – | 30 | 40 |
